Data reported in paper PMC5912169 (Bioorganic & medicinal chemistry letters, 2018).

Key:
T. brucei (STIB795) = experiment: In vivo antitrypanosomal activity, T. b. brucei STIB795-Luc mouse model; design: species or system mice; conditions: 4 consecutive days
Procedure, shortened: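 Groups of four female NMRI mice were infected ip with 1 × 10⁴ bloodstream-form T. b. brucei STIB795-Luc. Test compound was given ip in water plus 10% DMSO from 3 days post-infection, with an untreated control group. Parasitemia was tracked by live imaging, and moribund mice were euthanized.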

[1] = biological target: T. brucei cathepsin L (rhodesain) (Trypanosoma brucei rhodesiense, UniProt Q95PM0); experiment: Rhodesain inhibition assay; type: biochemical; conditions: 1 hour pre-incubation
Procedure, shortened: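 Rhodesain was expressed in Pichia pastoris and used at 0.8 nM final in 50 mM sodium acetate pH 5.5 with 2 mM DTT and 0.01% Triton X-100. It was pre-incubated 1 h with test compound (20 μM final), then Z-Phe-Arg-AMC (10 μM) was added. Cleavage rate (RFU/sec) was read at 25 °C, λex 355/λem 460 nm. E-64 (10 μM) served as positive control.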

human cathepsin L = human cathepsin L (Homo sapiens, UniProt P07711); experiment: Human cathepsin L inhibition; type: biochemical; conditions: from 0.1 μM to 125 μM; 1 hour pre-incubation
Sequence of human cathepsin L (P07711 114-333): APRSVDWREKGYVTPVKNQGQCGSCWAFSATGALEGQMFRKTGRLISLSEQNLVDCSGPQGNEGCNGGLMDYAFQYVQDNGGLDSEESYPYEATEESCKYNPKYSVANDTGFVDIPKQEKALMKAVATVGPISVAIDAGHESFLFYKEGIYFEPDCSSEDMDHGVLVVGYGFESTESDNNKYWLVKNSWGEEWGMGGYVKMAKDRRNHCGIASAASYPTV
Procedure, shortened: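 Human liver-derived cathepsin L (0.58 nM) in 400 mM sodium acetate pH 5.5 with 8 mM DTT, 4 mM EDTA and 0.01% Triton X-100. Pre-incubated 1 h with test compound, then Z-Phe-Arg-AMC (20 μM, concentration as added) in sodium acetate buffer. Substrate cleavage was followed as fluorescence rate (RFU/sec) at 25 °C, λex 355/λem 460 nm.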

Which results are given for O=C(Cc1ccc(OC/C=C/S(=O)(=O)c2ccccc2)cc1)Nc1cccc2cccnc12 [Compound 9]?
parasites in infected mice 24 hours posttreatment (T. brucei (STIB795); 50 mg/kg/day intraperitoneally): positive for parasites; parasites in infected mice 24 hours posttreatment (T. brucei (STIB795); 100 mg/kg/day intraperitoneally): positive for parasites

What does the source list for O=C(N[C@H](/C=C/S(=O)(=O)c1ccccc1)CCc1ccccc1)c1cccc2cccnc12 [Compound 27]?
inhibition of rhodesain at 20 μM [1]: completely inactivate; inhibitory activity against human cathepsin L (human cathepsin L): inactive
